Converted amounts (≈) assume the structure as drawn. The source made the active and inactive calls. No cut-off for these calls is given here.
Legend:
[1] = test system: Staphylococcus aureus; experiment: Bactericidal activity against methicillin-resistant Staphylococcus aureus NRS123 (USA400) incubated for 20 hrs followed by replating on tryptic soy agar plates and further incubated for 18 hrs by broth microdilution assay; assay type: functional
[2] = test system: Staphylococcus aureus; experiment: Bactericidal activity against vancomycin-resistant Staphylococcus aureus isolate 10 incubated for 20 hrs followed by replating on tryptic soy agar plates and further incubated for 18 hrs by broth microdilution assay; assay type: functional
Method in brief: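 From MIC wells without visible growth, an aliquot was spotted onto Tryptic soy agar and incubated at 37 °C for at least 18 h; MBC = lowest concentration inhibiting 99.9% of bacterial growth.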

[3] = test system: Staphylococcus aureus; experiment: Antibacterial activity against methicillin-resistant Staphylococcus aureus USA300 NRS384 infected in Caenorhabditis elegans AU37 assessed as reduction in bacterial burden at 20 ug/ml after 18 hrs by microscopic analysis relative to vancomycin; assay type: functional
[4] = Half life in human liver microsomes in absence of NADPH by LC-MS/MS analysis; assay type: ADME, microsome
Method in brief: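 Human liver microsomes were incubated in duplicate at 37 °C in 100 mM potassium phosphate with 3 mM MgCl2, pH 7.4, without NADPH to detect NADPH-free degradation. Aliquots were taken at 0, 10, 20, 40 and 60 min and quenched in ice-cold methanol containing an internal standard, then held at least 10 min at -20 °C before water was added. Half-life was taken from compound depletion.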

[5] = test system: Staphylococcus aureus; experiment: Bactericidal activity against methicillin-resistant Staphylococcus aureus USA100 NRS382 incubated for 20 hrs followed by replating on tryptic soy agar plates and further incubated for 18 hrs by broth microdilution assay; assay type: functional
[6] = test system: Staphylococcus aureus; experiment: Antibacterial activity against methicillin-resistant Staphylococcus aureus USA300 NRS384 after 20 hrs by broth microdilution assay; assay type: functional; details: USA300 NRS384, 20 h
[7] = test system: Staphylococcus aureus; experiment: Antibacterial activity against methicillin-resistant Staphylococcus aureus NRS123 (USA400) infected in mouse J774 cells assessed as reduction in bacterial colony forming units at 16 ug/ml after 4 hrs; assay type: functional, organism-based
Method in brief: (§1)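 J774 macrophages in DMEM + 10% FBS, 37 °C, 5% CO2, infected with USA400 at MOI ~100:1; after 1 h, gentamicin (50 µg/mL) wash; agent at 16 µg/mL in triplicate; at time point, gentamicin wash, lysis in 0.1% Triton X-100, serial dilution, TSA plating 18-22 h at 37 °C; % CFU/mL reduction versus untreated; t-test.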

[8] = test system: Staphylococcus aureus; experiment: Bactericidal activity against methicillin-resistant Staphylococcus aureus USA300 NRS384 incubated for 20 hrs followed by replating on tryptic soy agar plates and further incubated for 18 hrs by broth microdilution assay; assay type: functional
[9] = Selectivity ratio of cytotoxicity against human HaCaT cells to MIC for methicillin-resistant Staphylococcus aureus USA100 NRS382; assay type: toxicity, cell-based
[10] = test system: Staphylococcus aureus; experiment: Potentiation of vancomycin-induced antibacterial activity against vancomycin-resistant Staphylococcus aureus isolate 10 assessed as vancomycin MIC after 20 to 22 hrs by broth microdilution assay (reference value: […]); assay type: functional
[11] = test system: Bacillus subtilis; experiment: Inhibition of cell wall biosynthesis in Bacillus subtilis assessed as induction of formation of misshapen cells at 3.5 ug/ml incubated for 2 hrs in presence of osmotic stabilising agent MSM by FM-4-64 staining based assay; assay type: functional, organism-based
Method in brief: (§2)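 B. subtilis grown in LB at 37 °C to OD600 ~0.2, then treated with or without the osmotic stabiliser MSM for 2 h; stained with FM 4-64 (1 µg/mL, membranes), DAPI (1 µg/mL, DNA) and SYTOX Green (1 µg/mL, lysis); imaged by deconvolution fluorescence microscopy.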

[12] = test system: Staphylococcus aureus; experiment: Bactericidal activity against vancomycin-resistant Staphylococcus aureus isolate 4 incubated for 20 hrs followed by replating on tryptic soy agar plates and further incubated for 18 hrs by broth microdilution assay; assay type: functional
[13] = test system: Staphylococcus aureus; experiment: Selectivity ratio of MBC99.9 for methicillin-resistant Staphylococcus aureus USA100 NRS382 to MIC for methicillin-resistant Staphylococcus aureus USA100 NRS382; assay type: functional
[14] = Selectivity ratio of cytotoxicity against human HaCaT cells to MIC for methicillin-resistant Staphylococcus aureus USA300 NRS384; assay type: toxicity, cell-based
[15] = Selectivity ratio of cytotoxicity against human HaCaT cells to MIC for methicillin-resistant Staphylococcus aureus USA200 NRS383; assay type: toxicity, cell-based
[16] = test system: J774; experiment: Cytotoxicity against mouse J774 cells assessed as reduction in cell viability up to 16 ug/ml after 2 hrs by MTS assay; assay type: cell-based; details: j774, 2 h
Method in brief: (§3)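 Cells were HaCaT keratinocytes or J774 murine macrophages, grown in DMEM with 10% FBS at 37 °C, 5% CO2. They were exposed in triplicate to 8, 16, 32 and 64 µg/mL for 2 h, with DMSO-matched controls. MTS was then added for 4 h and absorbance read at 490 nm. Viability is expressed as % of DMSO-treated cells, mean ± SD.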

[17] = Selectivity ratio of cytotoxicity against human HaCaT cells to MIC for Staphylococcus aureus RN4220 NRS107; assay type: toxicity, cell-based
[18] = test system: Staphylococcus aureus; experiment: Bactericidal activity against methicillin-resistant Staphylococcus aureus NRS123 (USA400) assessed as time required for complete bacterial elimination by time-kill assay; assay type: functional
[19] = test system: Bacillus subtilis; experiment: Inhibition of cell wall biosynthesis in Bacillus subtilis at 4 times MIC incubated for 2 hrs by SYTOX Green staining-based assay
[20] = test system: Staphylococcus aureus; experiment: Antibacterial activity against methicillin-resistant Staphylococcus aureus USA300 NRS384 infected in Caenorhabditis elegans AU37 assessed as reduction in bacterial burden at 20 ug/ml after 18 hrs by microscopic analysis; assay type: functional; parameters: scale not given: the % may be the effect or the level left
[21] = Selectivity ratio of cytotoxicity against human HaCaT cells to MIC for methicillin-resistant Staphylococcus aureus NRS123 (USA400); assay type: toxicity, cell-based
[22] = test system: Staphylococcus aureus; experiment: Bactericidal activity against methicillin-resistant Staphylococcus aureus USA200 NRS383 incubated for 20 hrs followed by replating on tryptic soy agar plates and further incubated for 18 hrs by broth microdilution assay; assay type: functional
[23] = test system: Staphylococcus aureus; experiment: Bactericidal activity against Staphylococcus aureus RN4220 NRS107 incubated for 20 hrs followed by replating on tryptic soy agar plates and further incubated for 18 hrs by broth microdilution assay; assay type: functional
[24] = test system: Staphylococcus aureus; experiment: Antibacterial activity against methicillin-resistant Staphylococcus aureus NRS123 (USA400) infected in mouse J774 cells assessed as reduction in bacterial colony forming units at 16 ug/ml after 24 hrs relative to control; assay type: functional; parameters: scale not given: the % may be the effect or the level left; method in brief: as §1
[25] = test system: Staphylococcus aureus; experiment: Selectivity ratio of MBC99.9 for methicillin-resistant Staphylococcus aureus USA200 NRS383 to MIC for methicillin-resistant Staphylococcus aureus USA200 NRS383; assay type: functional
[26] = test system: Staphylococcus aureus; experiment: Antibacterial activity against vancomycin-resistant Staphylococcus aureus isolate 4 after 20 hrs by broth microdilution assay; assay type: functional; details: isolate 4, 20 h
[27] = test system: Staphylococcus aureus; experiment: Antibacterial activity against vancomycin-resistant Staphylococcus aureus isolate 10 after 20 hrs by broth microdilution assay; assay type: functional; details: isolate 10, 20 h
[28] = test system: Staphylococcus aureus; experiment: Selectivity ratio of MBC99.9 for methicillin-resistant Staphylococcus aureus NRS123 (USA400) to MIC for methicillin-resistant Staphylococcus aureus NRS123 (USA400); assay type: functional
[29] = test system: HaCaT; experiment: Cytotoxicity against human HaCaT cells assessed as reduction in cell viability up to 32 ug/ml after 2 hrs by MTS assay; assay type: cell-based; method in brief: as §3
[30] = test system: Staphylococcus aureus; experiment: Potentiation of vancomycin-induced antibacterial activity against vancomycin-resistant Staphylococcus aureus isolate 10 assessed as reduction in vancomycin MIC after 20 to 22 hrs by broth microdilution assay relative to vancomycin alone; assay type: functional
[31] = test system: Staphylococcus aureus; experiment: Selectivity ratio of MBC99.9 for methicillin-resistant Staphylococcus aureus USA300 NRS384 to MIC for methicillin-resistant Staphylococcus aureus USA300 NRS384; assay type: functional
[32] = test system: Staphylococcus aureus; experiment: Inhibition of cell wall synthesis in Staphylococcus aureus RN4220 NRS107 assessed as UDP-N-acetylmuramyl pentapeptide formation at 10 times MIC incubated for 30 mins by HPLC-MS analysis; assay type: functional, organism-based
[33] = Half life in human liver microsomes in presence of NADPH by LC-MS/MS analysis; assay type: ADME, microsome; details: microsomes
Method in brief: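 Human liver microsomal protein was incubated in duplicate at 37 °C in 100 mM potassium phosphate, 2 mM NADPH, 3 mM MgCl2, pH 7.4. Samples were taken at 0, 10, 20, 40 and 60 min and stopped with ice-cold methanol containing an internal standard. Half-life was derived from depletion. CLint = ln(2)/(T1/2 × microsomal protein concentration).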

[34] = test system: Staphylococcus aureus; experiment: Selectivity ratio of MBC99.9 for Staphylococcus aureus RN4220 NRS107 to MIC for Staphylococcus aureus RN4220 NRS107; assay type: functional
[35] = test system: Bacillus subtilis; experiment: Inhibition of cell wall biosynthesis in Bacillus subtilis assessed as induction of small bulges formation at 3.5 ug/ml incubated for 2 hrs in presence of osmotic stabilising agent MSM by FM-4-64 staining based assay; assay type: functional, organism-based; method in brief: as §2

Cc1nc(-c2ccc3ccccc3c2)sc1-c1cnc(NC(=N)N)s1
MBC [1]: 4 µg/mL (≈ 10.9 µM) | MBC [2]: 4 µg/mL (≈ 10.9 µM) | fold change (FC) [3]: 3 | t1/2 [4]: > 4 h | MBC [5]: 2 µg/mL (≈ 5.47 µM) | MIC [6]: 4 µg/mL (≈ 10.9 µM) | Activity [7]: inactive | MBC [8]: 4 µg/mL (≈ 10.9 µM) | selectivity ratio [9]: 4 to 16 | MIC [10]: 1 µg/mL | inhibition [11]: Active | MBC [12]: 4 µg/mL (≈ 10.9 µM) | selectivity ratio [13]: 2 | selectivity ratio [14]: 4 to 16 | selectivity ratio [15]: 4 to 16 | Activity [16]: Non-Toxic | selectivity ratio [17]: 4 to 16 | Time [18]: <=4 hr | inhibition [19]: Active | Activity [20]: 30% | selectivity ratio [21]: 4 to 16 | MBC [22]: 2 µg/mL (≈ 5.47 µM) | MBC [23]: 4 µg/mL (≈ 10.9 µM) | Activity [24]: 81% | selectivity ratio [25]: 1 | MIC [26]: 4 µg/mL (≈ 10.9 µM) | MIC [27]: 4 µg/mL (≈ 10.9 µM) | selectivity ratio [28]: 2 | Activity [29]: Non-Toxic | fold change (FC) [30]: 512 | selectivity ratio [31]: 1 | inhibition [32]: Active | t1/2 [33]: 2.23 h | selectivity ratio [34]: 2 | inhibition [35]: Active

— ChEMBL document CHEMBL4130411, “Arylthiazole antibiotics targeting intracellular methicillin-resistant Staphylococcus aureus (MRSA) that interfere with bacterial cell wall synthesis” (Eur J Med Chem, 2017)
